Reference: ChEMBL document CHEMBL1143202
Activity calls are given as the source filed them. The calls are words filed in the database; no cut-off is given here.

Columns and labels:
[1] = species on record: Rattus norvegicus; experiment: Effect on oxygen consumption rate in Wistar Albino rat liver mitochondria assessed as inhibition in state 3 respiration at 200 uM in presence of sodium glutamate relative to control; format: functional; design: scale not given: the % may be the effect or the level left
In short: (§1)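 Isolated rat liver mitochondria respiring on glutamate or succinate as substrate; oxygen consumption recorded. State 3 is the rate after ADP addition and state 4 the rate after ADP is exhausted. The respiratory control coefficient (RCC) and ADP/O ratio were determined in the same runs. Flavone tested across 25–200 μM.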

[2] = species on record: Rattus norvegicus; experiment: Effect on oxygen consumption rate in Wistar Albino rat liver mitochondria assessed as inhibition in state 4 respiration at 25 uM in presence of sodium glutamate relative to control; format: functional; design: scale not given: the % may be the effect or the level left; in short: as §1
[3] = species on record: Rattus norvegicus; experiment: Inhibition of ATPase in Wistar Albino rat livers intact mitochondria at 50 uM relative to control; design: scale not given: the % may be the effect or the level left
[4] = species on record: Rattus norvegicus; experiment: Effect on oxygen consumption rate in Wistar Albino rat liver mitochondria assessed as inhibition in state 4 respiration at 75 uM in presence of sodium glutamate relative to control; format: functional; design: scale not given: the % may be the effect or the level left; in short: as §1
[5] = species on record: Rattus norvegicus; experiment: Inhibition of ATPase in Wistar Albino rat livers disrupted mitochondria at 200 uM relative to control; design: scale not given: the % may be the effect or the level left
[6] = species on record: Rattus norvegicus; experiment: Inhibition of succinate dehydrogenase in Wistar Albino rat liver mitochondria at 75 uM relative to control; design: scale not given: the % may be the effect or the level left
[7] = species on record: Rattus norvegicus; experiment: Inhibition of ATPase in Wistar Albino rat livers intact mitochondria at 75 uM relative to control; design: scale not given: the % may be the effect or the level left
[8] = species on record: Rattus norvegicus; experiment: Effect on oxygen consumption rate in Wistar Albino rat liver mitochondria assessed as inhibition in state 3 respiration at 100 uM in presence of sodium glutamate relative to control; format: functional; design: scale not given: the % may be the effect or the level left; in short: as §1
[9] = species on record: Rattus norvegicus; experiment: Inhibition of ATPase in Wistar Albino rat livers disrupted mitochondria at 75 uM relative to control; design: scale not given: the % may be the effect or the level left
[10] = species on record: Rattus norvegicus; experiment: Inhibition of ATPase in Wistar Albino rat livers intact mitochondria at 25 uM relative to control; design: scale not given: the % may be the effect or the level left
[11] = species on record: Rattus norvegicus; experiment: Effect on ADP/O ratio in Wistar Albino rat liver mitochondria at 50 uM in presence of sodium glutamate relative to control; format: functional; in short: as §1
[12] = species on record: Rattus norvegicus; experiment: Inhibition of NADH-cytochrome c reductase in Wistar Albino rat liver mitochondria at 75 uM relative to control; design: scale not given: the % may be the effect or the level left
[13] = species on record: Rattus norvegicus; experiment: Inhibition of NADH-cytochrome c reductase in Wistar Albino rat liver mitochondria at 200 uM relative to control; design: scale not given: the % may be the effect or the level left
[14] = species on record: Rattus norvegicus; experiment: Inhibition of succinate oxidase in Wistar Albino rat liver mitochondria at 75 uM relative to control; design: scale not given: the % may be the effect or the level left
[15] = species on record: Rattus norvegicus; experiment: Inhibition of NADH dehydrogenase in Wistar Albino rat liver mitochondria at 100 uM relative to control; design: scale not given: the % may be the effect or the level left
[16] = species on record: Rattus norvegicus; experiment: Effect on oxygen consumption rate in Wistar Albino rat liver mitochondria assessed as inhibition in state 4 respiration at 100 uM in presence of succinate relative to control; format: functional; design: scale not given: the % may be the effect or the level left; in short: as §1
[17] = species on record: Rattus norvegicus; experiment: Effect on oxygen consumption rate in Wistar Albino rat liver mitochondria assessed as inhibition in state 3 respiration at 75 uM in presence of sodium glutamate relative to control; format: functional; design: scale not given: the % may be the effect or the level left; in short: as §1
[18] = species on record: Rattus norvegicus; experiment: Effect on oxygen consumption rate in Wistar Albino rat liver mitochondria assessed as inhibition in state 3 respiration at 100 uM in presence of succinate relative to control; format: functional; design: scale not given: the % may be the effect or the level left; in short: as §1
[19] = species on record: Rattus norvegicus; experiment: Effect on oxygen consumption rate in Wistar Albino rat liver mitochondria assessed as inhibition in state 3 respiration at 200 uM in presence of succinate relative to control; format: functional; design: scale not given: the % may be the effect or the level left; in short: as §1
[20] = species on record: Rattus norvegicus; experiment: Effect on ADP/O ratio in Wistar Albino rat liver mitochondria at 100 uM in presence of succinate relative to control; format: functional; in short: as §1
[21] = species on record: Rattus norvegicus; experiment: Effect on respiratory control coefficient in Wistar Albino rat liver mitochondria at 100 uM in presence of succinate relative to control; format: functional; in short: as §1
[22] = species on record: Rattus norvegicus; experiment: Effect on oxygen consumption rate in Wistar Albino rat liver mitochondria assessed as inhibition in state 3 respiration at 50 uM in presence of sodium glutamate relative to control; format: functional; design: scale not given: the % may be the effect or the level left; in short: as §1
[23] = species on record: Rattus norvegicus; experiment: Inhibition of NADH-cytochrome c reductase in Wistar Albino rat liver mitochondria at 25 uM relative to control; design: scale not given: the % may be the effect or the level left
[24] = species on record: Rattus norvegicus; experiment: Inhibition of ATPase in Wistar Albino rat livers intact mitochondria at 200 uM relative to control; design: scale not given: the % may be the effect or the level left
[25] = species on record: Rattus norvegicus; experiment: Effect on ADP/O ratio in Wistar Albino rat liver mitochondria at 50 uM in presence of succinate relative to control; format: functional; in short: as §1
[26] = species on record: Rattus norvegicus; experiment: Inhibition of ATPase in Wistar Albino rat livers disrupted mitochondria at 100 uM relative to control; design: scale not given: the % may be the effect or the level left
[27] = species on record: Rattus norvegicus; experiment: Inhibition of succinate oxidase in Wistar Albino rat liver mitochondria at 50 uM relative to control; design: scale not given: the % may be the effect or the level left
[28] = tested on: Liver; experiment: Reduction of cytochrome c in rat liver mitochondria in presence of catalase at 200 uM; format: functional; design: scale not given: the % may be the effect or the level left
[29] = species on record: Rattus norvegicus; experiment: Effect on respiratory control coefficient in Wistar Albino rat liver mitochondria at 25 uM in presence of sodium glutamate relative to control; format: functional; in short: as §1
[30] = species on record: Rattus norvegicus; experiment: Inhibition of succinate dehydrogenase in Wistar Albino rat liver mitochondria at 50 uM relative to control; design: scale not given: the % may be the effect or the level left
[31] = species on record: Rattus norvegicus; experiment: Inhibition of succinate dehydrogenase in Wistar Albino rat liver mitochondria at 100 uM relative to control; design: scale not given: the % may be the effect or the level left
[32] = species on record: Rattus norvegicus; experiment: Effect on ADP/O ratio in Wistar Albino rat liver mitochondria at 100 uM in presence of sodium glutamate relative to control; in short: as §1
[33] = species on record: Rattus norvegicus; experiment: Effect on oxygen consumption rate in Wistar Albino rat liver mitochondria assessed as inhibition in state 4 respiration at 75 uM in presence of succinate relative to control; format: functional; design: scale not given: the % may be the effect or the level left; in short: as §1
[34] = species on record: Rattus norvegicus; experiment: Effect on respiratory control coefficient in Wistar Albino rat liver mitochondria at 50 uM in presence of sodium glutamate relative to control; format: functional; in short: as §1
[35] = species on record: Rattus norvegicus; experiment: Effect on respiratory control coefficient in Wistar Albino rat liver mitochondria at 25 uM in presence of succinate relative to control; format: functional; in short: as §1
[36] = species on record: Rattus norvegicus; experiment: Effect on oxygen consumption rate in Wistar Albino rat liver mitochondria assessed as inhibition in state 4 respiration at 50 uM in presence of succinate relative to control; format: functional; design: scale not given: the % may be the effect or the level left; in short: as §1
[37] = species on record: Rattus norvegicus; experiment: Inhibition of succinate dehydrogenase in Wistar Albino rat liver mitochondria at 200 uM relative to control; design: scale not given: the % may be the effect or the level left
[38] = species on record: Rattus norvegicus; experiment: Effect on oxygen consumption rate in Wistar Albino rat liver mitochondria assessed as inhibition in state 3 respiration at 75 uM in presence of succinate relative to control; format: functional; design: scale not given: the % may be the effect or the level left; in short: as §1
[39] = species on record: Rattus norvegicus; experiment: Inhibition of cytochrome c oxidase in Wistar Albino rat liver mitochondria at 75 uM relative to control; design: scale not given: the % may be the effect or the level left
[40] = species on record: Rattus norvegicus; experiment: Inhibition of cytochrome c oxidase in Wistar Albino rat liver mitochondria at 50 uM relative to control; design: scale not given: the % may be the effect or the level left
[41] = species on record: Rattus norvegicus; experiment: Inhibition of cytochrome c oxidase in Wistar Albino rat liver mitochondria at 100 uM relative to control; design: scale not given: the % may be the effect or the level left
[42] = tested on: Liver; experiment: Reduction of cytochrome c in rat liver mitochondria in presence of SOD and catalase at 200 uM; format: functional

- Activity [3]: 94%
- Activity [5]: 90%
- Activity [6]: 78%
- Activity [7]: 98%
- Activity [9]: 105%
- Activity [10]: 99%
- Activity [12]: 46%
- Activity [13]: 19%
- Activity [14]: 86%
- Activity [15]: 50%
- Activity [23]: 54%
- Activity [24]: 101%
- Activity [26]: 94%
- Activity [27]: 83%
- Activity [28]: 15%
- Activity [30]: 69%
- Activity [31]: 50%
- Activity [32]: 88.6%
- Activity [37]: 51%
- Activity [39]: 102%
- Activity [40]: 104%
- Activity [41]: 96%
- Activity [42]: inactive
Compound: COc1c(O)cc2oc(-c3ccc(O)c(O)c3)cc(=O)c2c1O
- Activity [1]: 19.8%
- Activity [2]: 109%
- Activity [4]: 109%
- Activity [8]: 31.8%
- Activity [11]: 85%
- Activity [16]: 132%
- Activity [17]: 54.9%
- Activity [18]: 45.4%
- Activity [19]: 34.7%
- Activity [20]: 74.7%
- Activity [21]: 36.8%
- Activity [22]: 66%
- Activity [25]: 85.4%
- Activity [29]: 73%
- Activity [33]: 121%
- Activity [34]: 66.5%
- Activity [35]: 76.4%
- Activity [36]: 109%
- Activity [38]: 51.2%
